Screening data: PubChem, several laboratories
Many of the other results were omitted from the sample, so hits are more common in it than they were.
UPR CHOP act – activators of apoptotic arm of unfolded protein response (CHOP); 330,000 compounds, 0.34% hits; activation, % at 10 µM; CHO-CHOP luciferase reporter, UPR activation, luminescence; percent of tunicamycin response over DMSO baseline;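 active = at 10 µM dose, activation of 40% or more, normalized to positive control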;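 note: 100% = tunicamycin at 10 µg/mL and 0% = DMSO alone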
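Assay system: CHO-CHOP cells, stable luciferase reporter of PERK-eIF2a-CHOP signalling / Buffer or medium: F12 plus 10% serum / Compound dosing: one dose, 10 µM in 0.5% DMSO / Times: 6 h compound treatment, 37 °C / Technique: luciferase luminescence / Read-out: % reporter activation, DMSO baseline versus tunicamycin full activation / Benchmarks: tunicamycin and DMSO controls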
XBP1 UPR activ – activators of adaptive arm of unfolded protein response (XBP1) | activation, % at 20 µM | CHO-XBP1 luciferase reporter, IRE1-XBP1 UPR activation, luminescence; percent of tunicamycin response, DMSO as zero | 330,000 compounds, 0.33% hits;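 active = versus positive control, 20 µM dose yields 30% or more activation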;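 note: 100% = tunicamycin at 10 µg/mL and 0% = DMSO only wells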
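Signal: luciferase luminescence; Assay system: CHO-XBP1 luciferase reporter cells; Amount: one thousand reporter cells per well; Dosing: 20 µM single concentration, DMSO 1%; Benchmarks: high control tunicamycin 10 µg/mL final, low control DMSO vehicle only; Schedule: 6 h compound exposure at 37 °C, 5% CO2; Evaluation: percent activation relative to tunicamycin reference.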
VLA-4 inh – inhibition in a human VLA-4 binding assay. AID 2557. inhibition, % (about 7 µM as worked out from the volumes in the protocol). P13612. VLA-4 expressing cells, ligand binding flow cytometry. 330,000 compounds, 0.2% hits; in the data active = inhibition above about 50%
Target sequence (P13612 whole entry, looked up): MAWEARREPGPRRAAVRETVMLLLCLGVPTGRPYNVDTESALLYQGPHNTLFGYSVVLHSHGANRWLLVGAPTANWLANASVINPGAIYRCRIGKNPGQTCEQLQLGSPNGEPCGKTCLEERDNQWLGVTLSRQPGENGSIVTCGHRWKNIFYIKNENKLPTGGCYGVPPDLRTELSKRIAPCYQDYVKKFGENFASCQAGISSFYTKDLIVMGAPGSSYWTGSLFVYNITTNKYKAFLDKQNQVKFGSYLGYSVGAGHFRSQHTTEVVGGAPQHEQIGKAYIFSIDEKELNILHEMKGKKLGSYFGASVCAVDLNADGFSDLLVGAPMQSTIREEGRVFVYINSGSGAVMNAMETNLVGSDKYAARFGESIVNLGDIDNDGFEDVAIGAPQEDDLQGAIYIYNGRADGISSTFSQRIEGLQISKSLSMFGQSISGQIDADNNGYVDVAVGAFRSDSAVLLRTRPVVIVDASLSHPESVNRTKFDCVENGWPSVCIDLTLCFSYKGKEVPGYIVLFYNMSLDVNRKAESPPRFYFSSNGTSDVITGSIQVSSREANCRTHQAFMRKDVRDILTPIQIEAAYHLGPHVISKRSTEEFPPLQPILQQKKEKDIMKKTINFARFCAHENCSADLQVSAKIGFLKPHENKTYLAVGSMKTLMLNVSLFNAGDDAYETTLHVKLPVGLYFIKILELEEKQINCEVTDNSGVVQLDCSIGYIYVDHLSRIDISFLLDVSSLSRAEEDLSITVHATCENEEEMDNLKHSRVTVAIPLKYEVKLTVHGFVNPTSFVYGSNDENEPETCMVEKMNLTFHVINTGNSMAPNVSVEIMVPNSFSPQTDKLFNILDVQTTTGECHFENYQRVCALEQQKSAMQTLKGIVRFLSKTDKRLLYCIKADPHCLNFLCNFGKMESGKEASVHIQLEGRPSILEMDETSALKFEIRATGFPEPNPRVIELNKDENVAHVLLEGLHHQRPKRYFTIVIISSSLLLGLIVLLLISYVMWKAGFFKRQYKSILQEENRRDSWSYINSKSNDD
Beta2AR agonist – agonists of human beta-2 adrenergic receptor inducing internalization | P07550 | Am2.2-beta2AR cells, FAP receptor internalization, flow cytometry | response, % (test concentration not listed) | 340,000 compounds, 0.43% hits | AID 504454;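 active = response above a set limit, near 3 SD of response in nonfluorescent compounds, cut at about 42% in these data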
CHOP inh – inhibitors of CHOP induction in ER stress response | CHO-K1 CHOP-promoter luciferase, tunicamycin-induced, 15-18 h | inhibition, % at 10 µM | 220,000 compounds, 3.8% hits;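 active = compounds that reduced the stress-induced luciferase reporter signal by more than about 70% of percent inhibition, limit read from the data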;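 note: 0% = tunicamycin plus vehicle and 100% = wells without tunicamycin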
The depositor's hits bear a star; . = no result given.

SMILES	UPR CHOP act	XBP1 UPR activ	VLA-4 inh	Beta2AR agonist	CHOP inh
Cc1cc(C(=O)CSc2nnc(-c3ccccc3)n2-c2ccccc2)c(C)n1-c1ncn[nH]1	2	0	-4	14	-9
CCOc1ccc(-c2nnc3ccc(SCC(=O)Nc4nc5ccccc5s4)nn23)cc1	0	-2	-4	6	70*
O=C(Cn1c(COc2ccccc2)nc2ccccc21)Nc1cc(Cl)ccc1Cl	3	4	6	1	82*
Cc1ccc(C)c(N2CCN(S(=O)(=O)c3csc(C(N)=O)c3)CC2)c1	0	-3	2	8	.
CN(C)S(=O)(=O)c1cccc(C(=O)OCC(=O)Nc2ccccc2OC(F)F)c1	-2	-1	8	1	-25
Cc1ccc(NC(=O)COC(=O)c2ccccc2Nc2ccccc2)cc1	0	-1	15	-8	77*
CCOC(=O)c1nnc(-c2ccccc2)nc1NCc1ccccc1	1	-2	-2	-4	62
COC(=O)c1cc(C(=O)OCC(=O)NCc2cccs2)cc([N+](=O)[O-])c1	1	-2	14	1	.
O=C(Nn1nnnc1Nc1ccccc1)C12CC3CC(CC(C3)C1)C2	0	-8	5	-6	94*
Cc1cc(C)cc(Nc2cc(=O)n(C3CCCCC3)c(=O)[nH]2)c1	0	-6	-7	15	87*
CC(NC(=O)C1CCC(C(=O)NC(C)c2ccccc2)CC1)c1ccccc1 (centres undefined)	1	0	11	4	.
Cc1csc(SCC(=O)c2cc(C)n(Cc3cccs3)c2C)n1	-7	-5	-10	3	76*
Cc1cccc(-c2nc3c(s2)CCc2onc(-c4ccc(Br)cc4)c2-3)c1	-1	0	1	-8	.
Cc1c(C)n(CC(O)CNc2ccccc2)c2ccccc12 (centres undefined)	0	-4	25	0	90*
O=C(Nc1nc2c(s1)CCCC2)c1cc(-c2ccccc2)nc2ccccc12	3	-4	-34	14	81*
O=C1c2ccccc2C(=O)C2OC12 (centres undefined)	66*	-3	13	.	.
Cc1cc(=O)oc2cc(NC(=O)C3COc4ccccc4O3)ccc12 (centres undefined)	4	0	-5	0	89*
Cn1nc(C(C)(C)C)cc1C(=O)NCc1ccc(N2CCCC2=O)cc1	6	-2	-2	-10	83*
COc1ccc(-c2nc3c(c(=O)[nH]c(=O)n3Cc3ccccc3)n2Cc2ccccc2)cc1	7	6	0	-14	76*
Fc1cccc(C2CC(c3cccc(Br)c3)Nc3nnnn32)c1 (centres undefined)	-1	-2	1	-3	83*
O=C(CSc1nc2cc3ccccc3cc2[nH]1)Nc1ccc(F)cc1	2	4	1	-10	81*
Cc1ccc(S(=O)(=O)/N=C(/c2ccc(F)cc2)N(C)C)cc1	0	1	19	-2	.
CC(C)(C)OC(=O)N1CCCC(C(=O)Nc2cccc(C(=O)N3CCOCC3)c2)C1 (centres undefined)	.	.	.	-4	.
CCOc1ccc2oc(C(=O)OCC(=O)NC3CCCCC3)c(C)c2c1	-2	-1	0	-3	.
O=c1c2ccccc2nc(SCc2ccccc2Cl)n1Cc1ccccc1	1	-2	-6	1	0
SMILES	UPR CHOP act	XBP1 UPR activ	VLA-4 inh	Beta2AR agonist	CHOP inh
CCOC(=O)c1c(C)nc2c(c1-c1ccc(OC)c(OC)c1)C(=O)c1ccccc1-2	0	4	-36	2	85*
O=C(COC(=O)c1ccccc1Nc1ccccc1)c1ccccc1	2	3	1	14	21
COc1ccc(-c2nnc(SCC(=O)Nc3ccccc3)n2C)cc1	-1	-1	-11	4	33
Cn1ncc(C#N)c1/N=C/N(Cc1ccccc1)Cc1ccccc1	-1	-2	3	-12	89*
Oc1nc(Nc2ccc(Cl)cc2Cl)sc1/C=C1\C=Nc2ccccc21	0	0	-7	1	73*
Cc1ccc(SCC2(O)CCN(C(=O)c3ccc(Cl)cc3)CC2)cc1	-1	-3	-6	1	82*
Cc1ccc2[nH]c3c(=O)n(CC(=O)NCCCN4CCN(c5ccc(F)cc5)CC4)ncc3c2c1	3	-3	21	1	.
Cc1ccc(NC(=S)NC(=O)c2ccc(-c3ccc(Cl)cc3)o2)c(O)c1	1	-2	2	-5	12
